In brackets after ≈: the same amount, converted by molar mass.
Tests used:
[1] = system: Human immunodeficiency virus 1; test: Antiviral activity against HIV1 3B in human MT4 cells assessed as protection against virus-induced cytopathogenicity by MTT assay; type: functional, organism-based; design: Activity: concentration or dose not given beside the values; conditions: for IC50: Human immunodeficiency virus 1, 3B, MT4
Outline: (§1)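 MT-4 cells at 6 × 10⁵ cells/ml infected with HIV-1 IIIB or HIV-2 ROD at 100–300 CCID50; compounds in serial five-fold dilutions, triplicate mock- and virus-infected wells. MTT viability read at 540 and 690 nm after 5 days, median OD of three wells; EC50 = 50% protection from viral cytopathic effect.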

[2] = system: Human immunodeficiency virus 2; test: Antiviral activity against HIV2 ROD in human MT4 cells assessed as protection against virus-induced cytopathogenicity by MTT assay; type: functional, organism-based; design: Activity: concentration or dose not given beside the values; conditions: for IC50: Human immunodeficiency virus 2, ROD, MT4; outline: as §1
[3] = Cytotoxicity against human MT4 cells by MTT assay; type: cell-based
Outline: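 Mock-infected MT-4 cells (6 × 10⁵ cells/ml) with serial five-fold compound dilutions in triplicate; MTT reduction read at 540 and 690 nm after 5 days, median OD of three wells; CC50 = concentration reducing OD540 of mock-infected control by 50%.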

[4] = Cytotoxicity against human HeLa cells; type: cell-based
Outline: (§2)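 Uninfected cell cultures exposed to test compounds alongside antiviral assays; minimum cytotoxic concentration (MCC) = concentration causing a microscopically detectable alteration of cell morphology.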

[5] = system: Vesicular stomatitis virus; test: Antiviral activity against vesicular stomatitis virus in human HeLa cells assessed as inhibition of virus-induced cytopathogenicity; type: functional
Outline: (§3)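 Confluent cell monolayers (E6SM, HEL, HeLa or Vero, per line) inoculated with 100 CCID50 virus; 1 h adsorption, residual virus removed, then incubated with compound at 400, 200, 100 … µg/ml. Cytopathicity scored once complete in untreated virus controls; MIC = concentration inhibiting virus-induced cytopathicity.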

Coxsackievirus B4 [6] = test: Antiviral activity against Coxsackie virus B4 in human HeLa cells assessed as inhibition of virus-induced cytopathogenicity; type: functional; conditions: Enterovirus B; outline: as §3
[7] = system: Respiratory syncytial virus; test: Antiviral activity against respiratory syncytial virus in human HeLa cells assessed as inhibition of virus-induced cytopathogenicity; type: functional; outline: as §3
[8] = Cytotoxicity against human E6SM cells; type: cell-based; conditions: E6SM cells; outline: as §2
[9] = Cytotoxicity against human HEL cells assessed as alteration of cell morphology; type: cell-based; outline: as §2
Human alphaherpesvirus 1 [10] = test: Antiviral activity against HSV1 KOS in human E6SM cells assessed as reduction of virus-induced cytopathogenicity; type: functional; conditions: Human alphaherpesvirus 1, KOS; outline: as §3
Human alphaherpesvirus 1 [11] = test: Antiviral activity against HSV1 KOS in human HEL cells assessed as reduction of virus-induced cytopathogenicity; type: functional; conditions: Human alphaherpesvirus 1, KOS; outline: as §3
Human alphaherpesvirus 2 [12] = test: Antiviral activity against HSV2 G in human E6SM cells assessed as reduction of virus-induced cytopathogenicity; type: functional; conditions: Human alphaherpesvirus 2, G; outline: as §3
Human alphaherpesvirus 2 [13] = test: Antiviral activity against HSV2 G in human HEL cells assessed as reduction of virus-induced cytopathogenicity; type: functional; conditions: Human alphaherpesvirus 2, G; outline: as §3
[14] = system: Vesicular stomatitis virus; test: Antiviral activity against in Vesicular stomatitis virus in human E6SM cells assessed as reduction of virus-induced cytopathogenicity; type: functional; outline: as §3
[15] = system: Vesicular stomatitis virus; test: Antiviral activity against in Vesicular stomatitis virus in human HEL cells assessed as reduction of virus-induced cytopathogenicity; type: functional; outline: as §3
Human alphaherpesvirus 1 [16] = test: Antiviral activity against thymidine kinase deficient and acyclovir resistant HSV1 KOS in human E6SM cells assessed as reduction of virus-induced cytopathogenicity; type: functional; conditions: Human alphaherpesvirus 1, KOS; outline: as §3
Human alphaherpesvirus 1 [17] = test: Antiviral activity against thymidine kinase deficient and acyclovir resistant HSV1 KOS in human HEL cells assessed as reduction of virus-induced cytopathogenicity; type: functional; conditions: Human alphaherpesvirus 1, KOS; outline: as §3
Vero = test: Cytotoxicity against african green monkey Vero cells; type: cell-based; conditions: chlorocebus sabaeus; outline: as §2
Coxsackievirus B4 [18] = test: Antiviral activity against Coxsackie virus B4 in african green monkey Vero cells assessed as reduction of virus-induced cytopathogenicity; type: functional; conditions: Enterovirus B; outline: as §3
Punta Toro virus = test: Antiviral activity against Punta Toro virus in african green monkey Vero cells assessed as reduction of virus-induced cytopathogenicity; type: functional; outline: as §3
Human respirovirus 3 = test: Antiviral activity against Parainfluenza 3 virus in african green monkey Vero cells assessed as reduction of virus-induced cytopathogenicity; type: functional; outline: as §3
[19] = system: Mammalian orthoreovirus 1; test: Antiviral activity against Reo virus 1 in african green monkey Vero cells assessed as reduction of virus-induced cytopathogenicity; type: functional; outline: as §3
Sindbis virus = test: Antiviral activity against Sindbis virus in african green monkey Vero cells assessed as reduction of virus-induced cytopathogenicity; type: functional; outline: as §3

## C=CCNC(=S)Nc1ccc(-c2nnc(SCc3ccc(Cl)cc3Cl)n2C)cc1
[1]
  Activity: 0.5%
  IC50: > 116 µg/mL
[2]
  Activity: 5%
  IC50: > 116 µg/mL
[3]
  CC50: 116 µg/mL (≈ 250 µM)
[4]
  MCC: 400 µg/mL
[5]
  MIC: > 80 µg/mL
Coxsackievirus B4 [6]
  MIC: > 80 µg/mL
[7]
  MIC: > 80 µg/mL
[8]
  MCC: 80 µg/mL
[9]
  MCC: 80 µg/mL
Human alphaherpesvirus 1 [10]
  MIC: > 16 µg/mL
Human alphaherpesvirus 1 [11]
  MIC: > 16 µg/mL
Human alphaherpesvirus 2 [12]
  MIC: > 16 µg/mL
Human alphaherpesvirus 2 [13]
  MIC: > 16 µg/mL
[14]
  MIC: > 16 µg/mL
[15]
  MIC: > 16 µg/mL
Human alphaherpesvirus 1 [16]
  MIC: > 16 µg/mL
Human alphaherpesvirus 1 [17]
  MIC: > 16 µg/mL
Vero
  Activity: 80 µg/mL
Coxsackievirus B4 [18]
  MIC: > 16 µg/mL
Punta Toro virus
  MIC: > 16 µg/mL
Human respirovirus 3
  MIC: > 16 µg/mL
[19]
  MIC: > 16 µg/mL
Sindbis virus
  MIC: > 16 µg/mL

## C=CCn1c(-c2ccc(NC(=S)NC)cc2)n[nH]c1=S
[1]
  Activity: 9%
  IC50: > 80.9 µg/mL
[2]
  Activity: 0%
  IC50: > 80.9 µg/mL
[3]
  CC50: 80.9 µg/mL (≈ 265 µM)
[4]
  MCC: 400 µg/mL
[5]
  MIC: > 80 µg/mL
Coxsackievirus B4 [6]
  MIC: > 80 µg/mL
[7]
  MIC: > 80 µg/mL
[8]
  MCC: 400 µg/mL
[9]
  MCC: 400 µg/mL
Human alphaherpesvirus 1 [10]
  MIC: 240 µg/mL (≈ 786 µM)
Human alphaherpesvirus 1 [11]
  MIC: 240 µg/mL (≈ 786 µM)
Human alphaherpesvirus 2 [12]
  MIC: 240 µg/mL (≈ 786 µM)
Human alphaherpesvirus 2 [13]
  MIC: 240 µg/mL (≈ 786 µM)
[14]
  MIC: > 80 µg/mL
[15]
  MIC: > 80 µg/mL
Human alphaherpesvirus 1 [16]
  MIC: 240 µg/mL (≈ 786 µM)
Human alphaherpesvirus 1 [17]
  MIC: 240 µg/mL (≈ 786 µM)
Vero
  Activity: >= 80 ug ml-1
Coxsackievirus B4 [18]
  MIC: > 80 µg/mL
Punta Toro virus
  MIC: > 80 µg/mL
Human respirovirus 3
  MIC: > 80 µg/mL
[19]
  MIC: > 80 µg/mL
Sindbis virus
  MIC: > 80 µg/mL

## CCCCCCNC(=S)Nc1ccc(-c2n[nH]c(=S)n2C)cc1
[1]
  Activity: 8%
  IC50: > 8.82 µg/mL
[2]
  Activity: 0%
  IC50: > 8.82 µg/mL
[3]
  CC50: 8.82 µg/mL (≈ 25.2 µM)
[4]
  MCC: 80 µg/mL
[5]
  MIC: > 16 µg/mL
Coxsackievirus B4 [6]
  MIC: > 16 µg/mL
[7]
  MIC: > 16 µg/mL
[8]
  MCC: 400 µg/mL
[9]
  MCC: 400 µg/mL
Human alphaherpesvirus 1 [10]
  MIC: 48 µg/mL (≈ 137 µM)
Human alphaherpesvirus 1 [11]
  MIC: 48 µg/mL (≈ 137 µM)
Human alphaherpesvirus 2 [12]
  MIC: 48 µg/mL (≈ 137 µM)
Human alphaherpesvirus 2 [13]
  MIC: 48 µg/mL (≈ 137 µM)
[14]
  MIC: > 80 µg/mL
[15]
  MIC: > 80 µg/mL
Human alphaherpesvirus 1 [16]
  MIC: 48 µg/mL (≈ 137 µM)
Human alphaherpesvirus 1 [17]
  MIC: 48 µg/mL (≈ 137 µM)
Vero
  Activity: 80 µg/mL
Coxsackievirus B4 [18]
  MIC: > 16 µg/mL
Punta Toro virus
  MIC: > 16 µg/mL
Human respirovirus 3
  MIC: > 16 µg/mL
[19]
  MIC: > 16 µg/mL
Sindbis virus
  MIC: > 16 µg/mL

## CCNC(=S)Nc1ccc(-c2n[nH]c(=S)n2C)cc1
[1]
  Activity: 3%
  IC50: > 82.4 µg/mL
[2]
  Activity: 0%
  IC50: > 82.4 µg/mL
[3]
  CC50: 82.4 µg/mL (≈ 281 µM)
[4]
  MCC: 400 µg/mL
[5]
  MIC: > 80 µg/mL
Coxsackievirus B4 [6]
  MIC: > 80 µg/mL
[7]
  MIC: > 80 µg/mL
[8]
  MCC: ≥ 400 µg/mL
[9]
  MCC: ≥ 400 µg/mL
Human alphaherpesvirus 1 [10]
  MIC: 240 µg/mL (≈ 818 µM)
Human alphaherpesvirus 1 [11]
  MIC: 240 µg/mL (≈ 818 µM)
Human alphaherpesvirus 2 [12]
  MIC: 240 µg/mL (≈ 818 µM)
Human alphaherpesvirus 2 [13]
  MIC: 240 µg/mL (≈ 818 µM)
[14]
  MIC: > 400 µg/mL
[15]
  MIC: > 400 µg/mL
Human alphaherpesvirus 1 [16]
  MIC: 240 µg/mL (≈ 818 µM)
Human alphaherpesvirus 1 [17]
  MIC: 240 µg/mL (≈ 818 µM)
Vero
  Activity: 400 µg/mL
Coxsackievirus B4 [18]
  MIC: > 80 µg/mL
Punta Toro virus
  MIC: > 80 µg/mL
Human respirovirus 3
  MIC: > 80 µg/mL
[19]
  MIC: > 80 µg/mL
Sindbis virus
  MIC: > 80 µg/mL

## Cn1c(-c2ccc(NC(=S)Nc3ccccc3)cc2)n[nH]c1=S
[1]
  Activity: 35%
  IC50: > 42.8 µg/mL
[2]
  Activity: 10%
  IC50: > 42.8 µg/mL
[3]
  CC50: 42.8 µg/mL (≈ 125 µM)
[4]
  MCC: 80 µg/mL
[5]
  MIC: > 16 µg/mL
Coxsackievirus B4 [6]
  MIC: > 16 µg/mL
[7]
  MIC: > 16 µg/mL
[8]
  MCC: 400 µg/mL
[9]
  MCC: 400 µg/mL
Human alphaherpesvirus 1 [10]
  MIC: > 80 µg/mL
Human alphaherpesvirus 1 [11]
  MIC: > 80 µg/mL
Human alphaherpesvirus 2 [12]
  MIC: > 80 µg/mL
Human alphaherpesvirus 2 [13]
  MIC: > 80 µg/mL
[14]
  MIC: > 80 µg/mL
[15]
  MIC: > 80 µg/mL
Human alphaherpesvirus 1 [16]
  MIC: 48 µg/mL (≈ 141 µM)
Human alphaherpesvirus 1 [17]
  MIC: 48 µg/mL (≈ 141 µM)
Vero
  Activity: 400 µg/mL
Coxsackievirus B4 [18]
  MIC: > 80 µg/mL
Punta Toro virus
  MIC: > 80 µg/mL
Human respirovirus 3
  MIC: > 80 µg/mL
[19]
  MIC: > 80 µg/mL
Sindbis virus
  MIC: > 80 µg/mL

## CCNC(=S)Nc1ccc(-c2n[nH]c(=S)n2-c2ccccc2)cc1
[1]
  Activity: 5.5%
  IC50: > 91.3 µg/mL
[2]
  Activity: 3%
  IC50: > 91.3 µg/mL
[3]
  CC50: 91.3 µg/mL (≈ 257 µM)
[4]
  MCC: ≥ 80 µg/mL
[5]
  MIC: > 80 µg/mL
Coxsackievirus B4 [6]
  MIC: > 80 µg/mL
[7]
  MIC: > 80 µg/mL
[8]
  MCC: ≥ 3.2 µg/mL
[9]
  MCC: ≥ 3.2 µg/mL
Human alphaherpesvirus 1 [10]
  MIC: > 3.2 µg/mL
Human alphaherpesvirus 1 [11]
  MIC: > 3.2 µg/mL
Human alphaherpesvirus 2 [12]
  MIC: > 3.2 µg/mL
Human alphaherpesvirus 2 [13]
  MIC: > 3.2 µg/mL
[14]
  MIC: > 3.2 µg/mL
[15]
  MIC: > 3.2 µg/mL
Human alphaherpesvirus 1 [16]
  MIC: > 3.2 µg/mL
Human alphaherpesvirus 1 [17]
  MIC: > 3.2 µg/mL
Vero
  Activity: >= 80 ug ml-1
Coxsackievirus B4 [18]
  MIC: > 80 µg/mL
Punta Toro virus
  MIC: > 80 µg/mL
Human respirovirus 3
  MIC: > 80 µg/mL
[19]
  MIC: > 80 µg/mL
Sindbis virus
  MIC: > 80 µg/mL
